One block for each compound: values may come before it.
Legend:
[1] = molecular target: T1, human UGT1A1 (Homo sapiens, UniProt P22309); test: Inhibition of estradiol 3-O-glucuronidation in the UGT1A1 recombinant system; assay type: biochemical; details: for Inhibition of UGT1A1 activity: UGT1A1 recombinant system, 50 μM fatty acid; for Inhibitory pattern against estradiol 3-O-glucuronidation: Recombinant UGT1A1, Dixon plot
T1 sequence (P22309 26-533): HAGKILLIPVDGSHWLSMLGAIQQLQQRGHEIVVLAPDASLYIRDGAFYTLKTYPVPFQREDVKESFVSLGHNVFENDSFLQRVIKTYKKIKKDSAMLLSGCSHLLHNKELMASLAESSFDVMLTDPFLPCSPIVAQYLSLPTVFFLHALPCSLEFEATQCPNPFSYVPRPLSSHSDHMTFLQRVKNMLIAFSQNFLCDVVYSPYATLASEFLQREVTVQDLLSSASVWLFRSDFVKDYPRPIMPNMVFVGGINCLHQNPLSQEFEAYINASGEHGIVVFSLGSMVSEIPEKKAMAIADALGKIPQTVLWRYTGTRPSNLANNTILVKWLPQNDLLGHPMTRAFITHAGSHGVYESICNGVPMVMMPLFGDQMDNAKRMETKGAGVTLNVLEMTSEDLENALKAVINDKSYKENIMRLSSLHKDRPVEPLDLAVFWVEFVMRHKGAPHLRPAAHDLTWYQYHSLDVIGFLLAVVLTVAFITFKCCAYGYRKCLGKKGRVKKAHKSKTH
How it was run: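 Recombinant UGT1A1 Supersomes (0.25 mg/ml) were used in 50 mM Tris-HCl pH 7.4, 10 mM MgCl2, 25 μg/ml alamethicin and 2 mM UDPGA, with test fatty acid at 1–50 μM, 3-min preincubation, and 30 min at 37°C. For IC50, estradiol was 10 μM, runs were duplicate, and values came from linear regression. For Ki, estradiol was 5, 10 or 20 μM with Dixon plot. Product measured by HPLC-fluorescence against authentic standard.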

[2] = molecular target: T1, human UGT1A1; details: read-out: Km value of bilirubin glucuronidation; cited from earlier work
[3] = molecular target: T2, UGT1A1 activity in human liver microsomes (Homo sapiens, UniProt P22309); test: Inhibition of estradiol 3-O-glucuronidation in human liver microsomes; assay type: biochemical; details: for Inhibitory pattern against estradiol 3-O-glucuronidation: Human liver microsomes, Dixon plot
T2 sequence (P22309 26-533): T1 sequence (P22309 26-533)
How it was run: (§1)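 Microsomes from human liver or small intestine (0.25 mg/ml) were incubated with 50 mM Tris-HCl pH 7.4, 10 mM MgCl2, 25 μg/ml alamethicin, 2 mM UDPGA, estradiol at 5, 10 or 20 μM, and test fatty acid at 1–50 μM. After 3-min preincubation at 37°C, UDPGA was added to start; 30 min at 37°C; cold methanol stop. Glucuronide measured by HPLC-fluorescence (ex 280/em 310 nm); Dixon plot gave inhibition type and Ki.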

[4] = system: UGT1A1; test: Inhibition of estradiol 3-O-glucuronidation in human small intestine microsomes; assay type: biochemical; details: human, human small intestine microsomes; for activity at 30 min, 50 μM: pH 7.4, probe estradiol (10 μM; estradiol 3-O-glucuronide formation)
How it was run: as §1

[5] = system: bilirubin clearance by UGT1A1; test: Estimated ratio of intrinsic clearance; details: Equation 4; DHA concentration in human breast milk around 60 μM
[6] = system: hUGT1 mice; assay type: in vivo; details: neonatal hUGT1 mice; oral 10 mg/kg at 12 days after birth; 48 hours after treatment; control increase 2.3 ± 3.2 mg/dL
[7] = system: UGT1A1 activity in human small intestine microsomes; test: Inhibition of estradiol 3-O-glucuronidation in human small intestine microsomes; assay type: biochemical; details: Human small intestine microsomes; Dixon plot
How it was run: as §1

IC50 [1]: > 50 µM | Inhibition of UGT1A1 activity [1]: not inhibited at all
Structure (SMILES): CCCCCCCCCCCCCC(=O)O [myristic acid]

Structure (SMILES): C=CC1=C(C)/C(=C/c2[nH]c(Cc3[nH]c(/C=C4\NC(=O)C(C)=C4C=C)c(C)c3CCC(=O)O)c(CCC(=O)O)c2C)NC1=O [bilirubin]
Km [2]: ~2 µM

IC50 [1]: > 50 µM
Structure (SMILES): CCCCCCCCCCCCCCCCCC(=O)O [stearic acid]

IC50 [1]: 22.7 µM
Structure (SMILES): CCCCC/C=C\C/C=C\C/C=C\C/C=C\CCCC(=O)O [Arachidonic acid]

Ki [3]: 29.3 µM | Inhibitory pattern against estradiol 3-O-glucuronidation [3]: non-competitively | IC50 [1]: 31.6 µM | Ki [1]: 23.4 µM | Inhibitory pattern against estradiol 3-O-glucuronidation [1]: non-competitively | activity at 30 min, 50 μM [4]: > 80%
Structure (SMILES): CCCCCCCC/C=C\CCCCCCCC(=O)O [Oleic acid]

Ki [3]: 24 µM | Inhibitory pattern against estradiol 3-O-glucuronidation [3]: non-competitively | IC50 [1]: 33.1 µM | Ki [1]: 22.1 µM | Inhibitory pattern against estradiol 3-O-glucuronidation [1]: non-competitively | activity at 30 min, 50 μM [4]: > 80%
Structure (SMILES): CCCCC/C=C\C/C=C\CCCCCCCC(=O)O [Linoleic acid]

IC50 [1]: > 50 µM | Inhibition of UGT1A1 activity [1]: not inhibited at all
Structure (SMILES): CCCCCCCCCCCCCCCCCCCCCC(=O)O [behenic acid]

R value (ratio of intrinsic clearance in presence and absence of inhibitor) [5]: 0.08 | Ki [3]: 4.3 µM | Inhibitory pattern against estradiol 3-O-glucuronidation [3]: non-competitive | IC50 [1]: 11.6 µM | Ki [1]: 1.8 µM | Inhibitory pattern against estradiol 3-O-glucuronidation [1]: non-competitive | Ki at 30 min ([4]; pH 7.4): 5.2 µM
Structure (SMILES): CC/C=C\C/C=C\C/C=C\C/C=C\C/C=C\C/C=C\CCC(=O)O [DHA, docosahexaenoic acid]
Increase of serum bilirubin levels from 12 days to 14 days after birth [6]: 6.6 mg/dL | Inhibitory pattern against estradiol 3-O-glucuronidation [7]: non-competitive

IC50 [1]: 37.1 µM
Structure (SMILES): CCCCCC/C=C\CCCCCCCC(=O)O [Palmitoleic acid]

IC50 [1]: > 50 µM | Inhibition of UGT1A1 activity [1]: not inhibited at all
Structure (SMILES): CCCCCCCCCCCCCCCCCCCC(=O)O [arachidic acid]

Inhibition of UGT1A1 activity [1]: not inhibited at all
Structure (SMILES): CCCCCCCCCCCCCCCCCCCCCCCC(=O)O [lignoceric acid]

IC50 [1]: > 50 µM | Inhibition of UGT1A1 activity [1]: not inhibited at all
Structure (SMILES): CCCCCCCCCCCCCCCC(=O)O [palmitic acid]

IC50 [1]: > 50 µM
Structure (SMILES): CCCCCCCCCC(=O)O [decanoic acid]

IC50 [1]: 19.9 µM
Structure (SMILES): CC/C=C\C/C=C\C/C=C\C/C=C\C/C=C\CCCC(=O)O [EPA, eicosapentaenoic acid]

Inhibition of UGT1A1 activity [1]: not inhibited at all
Structure (SMILES): CCCCCCCCCCCC(=O)O [lauric acid]
